Screening results (PubChem)
Hits are enriched below; roughly 2.1% of the tested compounds scored in any of these assays.
PKA-R1A act – activators of PKA-R1A holoenzyme, primary screen, biochemical, fluorescence polarization, Cy5-IP20, bovine R1A, mouse PKAc; activation, % at 11.4 µM; actives 0.083% (n = 340,000); AID 504707, 2011; cAMP-dependent protein kinase type I-alpha regulatory subunit (Bos taurus) + …; PKA-R1A dissociation; scaled: DMSO 0%, 113 µM cGMP 100%;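 active means percent activation above the mean of all tested compounds plus 3 SD, cut at about 19% in these data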;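 further: higher means more PKAc released from R1A so a rise in polarization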
SR-BI HDL uptake – inhibitors of SR-BI mediated HDL lipid uptake, primary screen, ldlA[mSR-BI] cells, fluorescence, single point; ldlA[mSR-BI] CHO cells, DiI-HDL uptake fluorescence, 3 h; inhibition, % at 12.5 µM; AID 488896, 2010; Scavenger receptor class B member 1 (Mus musculus), Q61009; actives 0.96% (n = 320,000);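 active means mean replicate inhibition of at least 70% and a set share of replicates each scoring 70 or more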;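 further: 0% = median of neutral control wells and 100% = median of positive control wells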
dFosB act-1 – activators of delta FosB homodimer, primary screen, biochemical, fluorescence polarization, TAMRA-CDK5 oligo, single point; Protein FosB (Mus musculus), P13346; purified delta FosB; percent of positive-control signal above neutral wells; activation, % at 25 µM; actives 0.99% (n = 340,000); AID 493131, 2011;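 active means mean activation above about 17%, with every replicate also reaching it, limit read from the data, passing the limit was not always enough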
CDK5 inh – inhibitors of human CDK5/p35 kinase, primary screen, biochemical, single concentration. Cyclin-dependent kinase 5 (Homo sapiens) + Cyclin-dependent kinase 5 activator 1 (Homo …. Recombinant CDK5/p35, ADP-Glo luminescence, 60 min. inhibition, % at 10 µM. actives 0.01% (n = 330,000). AID 488839, 2010;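 active means highest replicate inhibition of at least 50% and at least 75% of replicates reaching 50%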;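 further: plate controls were DMSO neutral control for no effect and GW8510 at 10 µM for full effect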
Target sequence (Q00535 whole entry, looked up): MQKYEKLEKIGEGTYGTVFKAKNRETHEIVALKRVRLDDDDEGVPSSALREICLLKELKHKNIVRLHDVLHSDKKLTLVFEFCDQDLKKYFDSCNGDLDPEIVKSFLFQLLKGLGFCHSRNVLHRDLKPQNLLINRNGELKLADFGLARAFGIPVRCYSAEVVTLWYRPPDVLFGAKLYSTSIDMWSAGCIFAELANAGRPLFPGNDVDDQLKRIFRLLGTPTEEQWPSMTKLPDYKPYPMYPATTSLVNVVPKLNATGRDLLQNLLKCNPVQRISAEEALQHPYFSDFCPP
Target sequence (Q15078 whole entry, looked up): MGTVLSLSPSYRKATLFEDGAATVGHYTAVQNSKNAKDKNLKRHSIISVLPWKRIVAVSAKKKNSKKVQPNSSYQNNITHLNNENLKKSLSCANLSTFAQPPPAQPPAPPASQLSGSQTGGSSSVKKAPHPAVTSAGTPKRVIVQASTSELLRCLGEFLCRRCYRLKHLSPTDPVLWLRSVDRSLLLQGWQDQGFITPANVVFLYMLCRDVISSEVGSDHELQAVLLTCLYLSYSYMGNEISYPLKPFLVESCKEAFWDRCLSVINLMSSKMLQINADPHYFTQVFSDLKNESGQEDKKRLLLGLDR
PKA-R2B act – activators of PKA-R2B holoenzyme, primary screen, biochemical, fluorescence polarization, Cy5-IP20, human; PKA-R2B holoenzyme dissociation; R2B truncated from residue 108, S112A mutant; 0% DMSO only, 100% 113 µM cGMP; activation, % at 11.4 µM; cAMP-dependent protein kinase catalytic subunit beta (Homo sapiens) + cAMP-dependent …; AID 504700, 2011; actives 0.079% (n = 340,000);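 active means activation above a cutoff set at the mean over all compounds plus 3 SD, cut at about 18% in these data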;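 further: higher means more holoenzyme dissociation and a rise in polarization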
SR-BI DiI-HDL act – activators of SR-BI mediated DiI-HDL uptake, primary screen, ldlA[mSR-BI] CHO cells, DiI fluorescence; 3 h; 100 = double the neutral-control signal; activation, % at 12.5 µM; actives 0.096% (n = 320,000);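 active means mean replicate activation of at least 60% and every replicate at or above 60%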;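 further: 0% = median plate neutral-control signal and 100% = twice that signal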
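System: CHO ldlA[mSR-BI] cells / Medium: HEPES-buffered (25 mM, pH 7.4) F12 plus 0.5% BSA / Probe or stimulus: labelled HDL, 10 µg/mL / Doses: single compound concentration, delivered by pin transfer / Schedule: 3 h, 37 °C / Measured by: DiI fluorescence, bottom read / Measure: cell-associated DiI fluorescence as measure of HDL uptake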
dFosB act-2 – activators of mouse delta FosB DNA binding, confirmation, biochemical, fluorescence polarization, TAMRA-CDK5 oligo, cherry-picked samples. shares compounds with dFosB act-1. purified delta FosB; normalised: neutral wells 0, positive control 100. activation, % at 24.9 µM. 2,400 tested, under 10 active. AID 588690, 2011;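 active means highest replicate activation at or above 34% and every replicate reaching that threshold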;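 further: higher polarization means more probe DNA bound by delta FosB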
The depositor's hits bear a star; ? = inconclusive; · = no result given.

SMILES	PKA-R1A act	SR-BI HDL uptake	dFosB act-1	CDK5 inh	PKA-R2B act	SR-BI DiI-HDL act	dFosB act-2
O=C(CSc1ccc(-c2ccncc2)nn1)N1CCCC1	-5.5	·	-10.5	-1.8	-4.2	·	·
CCn1cc(C(=O)NP(=O)(Nc2ccc(C)cc2)Nc2ccc(C)cc2)c2ccccc21	5.5	-164.8	35.6*	0.2	-0.5	164.8*	-3.6
Cn1cnnc1Sc1cc(N2CCN(S(=O)(=O)c3ccc(Cl)c(Cl)c3)CC2)ccc1[N+](=O)[O-]	6.2	60.5	-4.1	-0.1	-1.8	-60.5	·
CC(C)n1nnnc1SCC(=O)N(C)C1CCS(=O)(=O)C1 (configuration not stated)	0.5	1.5	-6.4	-0.3	-3.7	-1.5	·
CCC1CCc2sc(C(=O)NC3CCN(Cc4ccccc4)CC3)cc2C1 (configuration not stated)	-11.5	62.8	29.0*	-2.0	-5.1	-62.8	0.9
COc1ccc2nc(NC(=O)CS(=O)(=O)Cc3ccccc3)sc2c1	-10.3	-11.5	74.3*	-0.8	-4.6	11.5	-1.8
COc1cc2c3nnc(-c4ccccc4)c-3cn(Cc3ccc(F)cc3)c2cc1OC	-8.5	-41.5	21.8*	1.0	-9.4	41.5	0.6
CCCCC1CCC(C(=O)NCC(c2ccco2)N2CCOCC2)CC1 (configuration not stated)	-6.2	9.4	1.7	-3.1	-5.3	-9.4	·
CN(C(=O)COC(=O)c1ccccc1OCc1ccc(Cl)cc1)c1c(N)n(Cc2ccccc2)c(=O)[nH]c1=O	7.2	66.1	33.7*	-1.0	0.5	-66.1	2.2
CC1CCCCC12NC(=O)N(CC(=O)OCc1cccc(F)c1)C2=O (configuration not stated)	-1.4	-7.6	2.2	-0.5	-4.8	7.6	·
COc1ccc(C)cc1NC(=O)CCNC(=O)Cn1ccc2ccccc2c1=O	11.6	1.1	21.9*	1.3	2.1	-1.1	3.0
Cc1ccc(NC(=O)CN2C(=O)N/C(=C/c3ccc4c(c3)OCCO4)C2=O)cc1	1.3	-16.4	48.0*	0.7	-4.6	16.4	-5.6
O=C(Nc1ccccc1)Nc1nc(-c2ccc(Cl)cc2)cs1	2.8	38.4	2.6	1.5	-1.5	-38.4	·
c1ccc(CNc2nc(-c3cccs3)nc3ccccc23)cc1	-3.2	18.2	16.8*	0.3	5.9	-18.2	2.3
O=C(COc1ccccc1C(=O)O)Nc1nc2ccc([N+](=O)[O-])cc2s1	-3.6	-3.1	25.0*	-0.8	-8.9	3.1	0.3
COc1ccc(NC(=O)N(C)C[C@H]2Oc3c(NC(=O)Nc4c(C)noc4C)cccc3C(=O)N([C@H](C)CO)C[C@@H]2C)cc1	-0.6	41.8	-6.9	-0.1	-6.0	-41.8	·
Cc1ccc(C2=NS(=O)(=O)N(C)C(C(=O)NCc3ccccc3)=C2)cc1	-8.1	-23.1	-1.6	-0.3	-5.5	23.1	·
Cc1ccsc1C(=O)OCc1nc2ccsc2c(=O)[nH]1	-8.4	-12.8	-1.2	-0.7	0.1	12.8	·
CC(NC(=O)Cc1ccccc1)C(=O)O (configuration not stated)	13.6	-8.9	-4.3	-3.0	-6.6	8.9	·
CC(C)C(OC(=O)c1cc2c(s1)CCCCC2)C(=O)NC(N)=O (configuration not stated)	-0.5	25.0	26.2*	-2.2	-8.0	-25.0	4.9
COc1ccc(C(=O)Nc2c3c(nn2-c2ccc([N+](=O)[O-])cc2)CS(=O)(=O)C3)cc1	-5.2	37.2	0.5	-0.5	-4.4	-37.2	·
Cc1ccc(OCCC(=O)N(CCC(C)C)c2c(N)n(Cc3ccccc3)c(=O)[nH]c2=O)cc1	-5.2	15.9	24.2*	2.4	-3.4	-15.9	-2.4
CCOc1ccc(-n2nc3ccc(NC(=O)c4ccc5c(c4)OCCO5)cc3n2)cc1	-8.0	67.2	98.6*	2.2	-12.9	-67.2	-10.4
O=C(Nc1ccc(NC(=O)c2ccc3c(c2)OCCO3)cc1)c1ccccc1	-5.2	65.8	35.2*	-7.3	0.3	-65.8	0.7
COc1cc2ccccc2cc1C(=O)N(CCN(C)C)c1nc2c(OC)ccc(OC)c2s1	-5.4	19.9	?	-7.0	-3.5	-19.9	·
SMILES	PKA-R1A act	SR-BI HDL uptake	dFosB act-1	CDK5 inh	PKA-R2B act	SR-BI DiI-HDL act	dFosB act-2
Cc1ccc(Cn2nc(C)c(NC(=O)CSc3n[nH]c(C)c3[N+](=O)[O-])c2C)cc1	0.9	52.7	30.5*	-0.6	6.6	-52.7	-0.4
O=C(Cc1ccccc1)NC(NC(=S)Nc1cc(Cl)ccc1Cl)C(Cl)(Cl)Cl (configuration not stated)	-15.0	16.7	22.0*	1.2	-3.2	-16.7	-0.2
Cc1ccc(NC(=O)C(=O)c2cn(CC(=O)N3CCCCC3)c3ccccc23)cc1	3.2	3.2	10.3	0.2	-10.2	-3.2	·
COc1ccc(NS(=O)(=O)c2cc(NC(=O)c3ccccc3)ccc2N2CCOCC2)cc1	-6.4	11.0	-6.1	-6.7	-11.1	-11.0	·
CC(OC(=O)c1cc2ccccc2cc1O)C(=O)Nc1ccc(S(N)(=O)=O)cc1 (configuration not stated)	-3.7	9.1	25.4*	-2.1	-2.1	-9.1	-0.4
CC(C)[C@H](NC(=O)c1ccc(Br)cc1)C(=O)NC1CCCCC1	-0.7	-8.5	3.9	0.5	-8.7	8.5	·
CC(C)c1ccccc1NCC(=O)N1CCN(Cc2ccccc2)CC1	2.2	38.0	-6.2	-1.3	-6.8	-38.0	·
COc1ccc(N2C(=O)c3ccccc3NC2c2ccc(OC)c(Cn3nnc4ccccc43)c2)cc1 (configuration not stated)	-5.8	-0.5	30.2*	2.7	-7.2	0.5	-0.2
c1nc(NCc2ccc3c(c2)OCO3)c2cc(-c3ccc4c(c3)OCCO4)ccc2n1	-6.2	6.6	39.0*	-3.5	7.7	-6.6	2.8
O=C(NC(Cc1c[nH]c2ccccc12)C(=O)O)c1cccc(S(=O)(=O)N2CCCCC2)c1 (configuration not stated)	7.2	·	·	·	-7.4	·	·
CC(C)Cc1nnc(NC(=O)CCC(=O)NCc2ccccc2Cl)s1	-0.6	-9.4	19.4*	-2.6	1.0	9.4	7.5
